Screens (PubChem BioAssay)
This is a sample that favours compounds with a hit; in the whole collection about 11% have one here.
M1 antag: antagonists of rat M1 muscarinic receptor | CHO-M1 cells, Fluo-4 calcium, ACh EC80 antagonist mode; active compounds read low | B-score at 10 µM | 64,000 compounds, 3.4% hits | AID 628;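 active = calcium fluorescence response, raw or row-and-column corrected B-score, differing from the plate sample mean either way at a set confidence level, mostly lower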
S1P1 ag pot: agonists and agonism potentiators of human S1P1 receptor; 56,000 compounds, 0.57% hits; S1P1 CRE-bla cells, forskolin, beta-lactamase FRET, potentiator mode; S1P1 agonist co-added at EC20, 2 nM; 100% = saturating reference agonist, 0% = basal; P21453; activation, % at 9.5 µM;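 active = activation above a cutoff set at the mean activation of all tested compounds plus 3 SD, cut at about 54% in these data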;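 also: forskolin at 4 µM as EC80 and the EC20 agonist is SEW2871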
Target sequence (P21453 whole entry, looked up): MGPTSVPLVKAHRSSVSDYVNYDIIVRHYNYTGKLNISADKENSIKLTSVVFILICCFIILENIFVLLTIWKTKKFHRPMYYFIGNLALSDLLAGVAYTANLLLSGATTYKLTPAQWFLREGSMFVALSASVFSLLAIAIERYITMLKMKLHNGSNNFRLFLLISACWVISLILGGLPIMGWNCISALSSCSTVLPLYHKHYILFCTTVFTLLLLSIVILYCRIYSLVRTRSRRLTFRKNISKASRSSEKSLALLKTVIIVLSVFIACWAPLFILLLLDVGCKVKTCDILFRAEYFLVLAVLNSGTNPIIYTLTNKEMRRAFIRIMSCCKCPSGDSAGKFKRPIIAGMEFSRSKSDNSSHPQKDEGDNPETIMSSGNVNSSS
M1 ag: agonists of M1 muscarinic receptor; CHO-M1 cells, Fluo-4 calcium fluorescence, agonist mode; active compounds read high; AID 626; 64,000 compounds, 3% hits; B-score at 10 µM;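 active = fluorescence rise, raw or as B-score row- and column-corrected plate score, outside the 99.7% band of its plate's samples, either direction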
S1P3 agonist: activates the human S1P3 receptor; Q99500; S1P3 NFAT-BLA reporter cells, agonism, FRET ratio; relative to 1 µM S1P, basal subtracted; activation, % at 4.5 µM; 60,000 compounds, 0.1% hits;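 active = activation above the screen-wide mean plus 3 SD, cut at about 4.5% in these data, passing the limit was not always enough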
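Material: Human S1P3 NFAT-BLA reporter CHO cells | Incubation: Overnight plating, 4 h compound 37 °C, 2 h substrate RT | Signal: FRET β-lactamase substrate fluorescence, excitation 405 nm, 460/535 nm emission ratio, background-subtracted | Compound: 4.5 µM final, single dose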
D1 allo mod: D1 dopamine receptor (human) allosteric modulation; 58,000 compounds, 5.9% hits; B-score at 10 µM; HEK293 D1, CRE-luciferase, dopamine EC30 potentiation; actives deviate in either direction;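 active = luminescence count or its row- and column-corrected plate score outside the 99.7% band of the plate's sample wells, on either side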
M1 antag conf: confirmation of rat M1 muscarinic receptor antagonists; calcium response (max-min fluorescence) at 10 µM; AID 677; 1,700 compounds, 43% hits; CHO-M1 cells, Fluo-4 calcium, ACh EC80 antagonism; active compounds read low; shares compounds with M1 antag;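 active = calcium response below the same-plate mean of wells given acetylcholine alone at its 80%-effect dose, minus 3 SD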
mGluR4 antag: mGluR4 (human) activity, M1 antagonist secondary assay | shares compounds with M1 antag | CHO-mGluR4 calcium flux, Fluo-4 fluorescence, glutamate EC80; active compounds read low | fluorescence response (max-min) at 10 µM | 1,700 compounds, 0.9% hits;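 active = fluorescence response below the plate's average for near-maximal glutamate wells, less 3 SD of those wells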;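 also: raw unnormalized fluorescence span taken in the window right after glutamate addition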
Numbers stand for hits; 0 = inactive; - = no result shown.

SMILES	M1 antag	S1P1 ag pot	M1 ag	S1P3 agonist	D1 allo mod	M1 antag conf	mGluR4 antag
O=C(CCN1CCc2ccccc2C1)c1ccc2c(c1)OCCO2	-5.7	0	0	0	0	487	0
O=C(OC(C(=O)NCc1cccs1)c1ccccc1Cl)c1ccco1 (stereo not given)	0	0	0	0	0	-	-
CC(C)(C)c1cc(-c2ccco2)c(C#N)c(SCC#N)n1	0	0	0	0	0	-	-
Cc1cc(C)c2c(CN3CCN(Cc4ccc5c(c4)OCO5)CC3)cc(=O)oc2c1	-10.3	0	0	0	0	61.3	0
O=C(NCCCn1ccnc1)C1c2ccccc2Oc2ccccc21	-5.99	0	0	0	-2.46	309	0
c1ccc2c(c1)[nH]c1c(N3CCSCC3)ncnc12	-2.94	0	0	0	-	0	0
CCc1c(O)nc(SCC(=O)Nc2ccccc2OC)[nH]c1=O	-1	0	0	0	0	0	0
COc1cc2[nH]c3c(=O)n(CCN(C(C)C)C(C)C)cnc3c2cc1OC	-4.61	0	0	0	0	0	0
Cc1c(NC(=O)C2(C)CCCCC2)c(=O)n(-c2ccccc2)n1C	0	0	0	0	-	-	-
Cc1ccc2c(c1)C1CCCC3C1N2CC(=O)N3Cc1ccccc1 (stereo not given)	0	-	0	-	0	-	-
Cc1csc(NC(=O)CSCC(=O)Nc2ccccc2)n1	0	0	0	0	0	-	-
COc1cccc(N2C(=O)C3C(C2=O)C2C=CC3C23CC3)c1 (stereo not given)	-3.13	0	0	0	-	0	0
COc1cc(/C=N/n2cnnc2)ccc1OC(=O)c1cccnc1	0	-	0	-	0	-	-
COc1cccc(-n2c(Cc3cc(=O)[nH]c(=O)[nH]3)nnc2SCC(=O)N2CCCC2)c1	0	0	0	0	0	-	-
COC(=O)Nc1nnc(Cc2ccccc2)s1	-16.5	0	0	0	0	0	0
COc1ccc(OC)c(NC(=O)CC(NCCC2=CCCCC2)C(=O)O)c1 (stereo not given)	0	0	0	0	0	-	-
O=C(COc1ccc2ccccc2c1Br)Nn1cnnc1	0	0	0	0	0	-	-
COc1cccc2cc(C(=O)N3CCN(C45CC6CC(CC(C6)C4)C5)CC3)c(=O)oc12	-1.76	0	0	0	0	412	0
COc1ccc(OC)c(C2C(C(=O)Nc3cccnc3)=C(C)NC3=C2C(=O)CCC3)c1 (stereo not given)	0	0	0	0	0	-	-
C=CCOC(=O)C1CC=CCC1C(=O)Oc1ccc(F)cc1F (stereo not given)	0	0	0	0	0	-	-
CC1(C)CN=C(NC2CCCCC2)S1	-4.76	0	0	0	0	459	0
CCOc1cc(S(=O)(=O)N2CCN(CC)CC2)ccc1Cl	0	0	0	0	0	-	-
CC(C)(C)NC(=O)C1CCCN(S(=O)(=O)c2cccc3cccnc23)C1 (stereo not given)	0	0	0	0	0	-	-
Cc1cc(C)cc(-n2cc3c(=O)n(C)c(=O)n(C)c3c2)c1	0	0	0	0	0	-	-
COc1ccccc1-c1c(C)nn2c(N3CCCCCC3)cc(C)nc12	-2.53	0	0	0	0	0	0
SMILES	M1 antag	S1P1 ag pot	M1 ag	S1P3 agonist	D1 allo mod	M1 antag conf	mGluR4 antag
Cc1cc(-c2nnc(SCc3ccccn3)o2)no1	-1.77	0	0	0	0	0	0
CN1CCN(CC(=O)n2c3c(c4ccccc42)CCCC3)CC1	-2.9	0	0	0	0	457	0
C#CC1CN(Cc2ccccc2)CC(C#C)N1C (stereo not given)	0	0	0	0	0	-	-
COc1cccc(-c2cc(C(=O)N3CCN(c4ncccn4)CC3)c3ccccc3n2)c1	0	0	0	0	0	-	-
Cc1ccccc1-c1nnc(SCc2ccccc2)o1	0	-	0	0	0	-	-
CC(C)Oc1ccc(CNC2CCOC(C)(C)C2)cc1 (stereo not given)	0	0	0	0	0	-	-
O=C(CCC1CCCCC1)Nc1c2c(nn1-c1ccc(F)cc1)CS(=O)C2 (stereo not given)	0	0	0	0	0	-	-
O=c1cc(C23CC4CC(CC(C4)C2)C3)[nH][nH]1	0	-	0	0	0	-	-
